Assay outcomes from PubChem.
PP5 primary – PP5 (human) phosphatase inhibition | P53041 | purified PP5c, OMFP substrate fluorescence | inhibition, % at 6.7 µM | 320,000 tested, 0.18% active;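 active means inhibition above the campaign's mean inhibition across all tested compounds plus 3 SD, cut at about 9.5% in these data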
Target sequence (P53041 whole entry, looked up): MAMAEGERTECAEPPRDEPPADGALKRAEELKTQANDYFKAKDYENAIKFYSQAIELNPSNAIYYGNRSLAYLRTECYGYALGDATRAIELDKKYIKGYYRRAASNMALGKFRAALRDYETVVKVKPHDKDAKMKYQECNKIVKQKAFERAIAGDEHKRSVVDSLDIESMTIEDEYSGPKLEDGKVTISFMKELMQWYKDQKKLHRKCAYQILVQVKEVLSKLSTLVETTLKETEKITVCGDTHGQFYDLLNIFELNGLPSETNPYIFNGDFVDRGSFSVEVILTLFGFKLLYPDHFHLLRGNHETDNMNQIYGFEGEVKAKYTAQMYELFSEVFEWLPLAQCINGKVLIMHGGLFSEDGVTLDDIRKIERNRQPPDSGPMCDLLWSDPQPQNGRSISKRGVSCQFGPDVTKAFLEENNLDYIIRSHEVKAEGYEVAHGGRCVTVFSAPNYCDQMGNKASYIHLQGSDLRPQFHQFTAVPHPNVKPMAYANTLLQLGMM
CTSL1 counter – counter-screen for PFM18AAP inhibitors: inhibitors of F. hepatica cathepsin L1; inhibition, % at 5.96 µM; 300,000 tested, 0.49% active; recombinant F. hepatica cathepsin L1, Z-Leu-Arg-MCA fluorescence;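 active means inhibition above the mean of all tested compounds plus 3 SD, set per screening campaign, cut at about 17% in these data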
UBC13 inh – human UBC13 polyubiquitination inhibition | 330,000 tested, 0.47% active | UBC13 polyubiquitin chain formation, TR-FRET | P61088 | inhibition, % at 20 µM; in the data active means inhibition above about 45%, passing the limit was not always enough
Target sequence (P61088 whole entry, looked up): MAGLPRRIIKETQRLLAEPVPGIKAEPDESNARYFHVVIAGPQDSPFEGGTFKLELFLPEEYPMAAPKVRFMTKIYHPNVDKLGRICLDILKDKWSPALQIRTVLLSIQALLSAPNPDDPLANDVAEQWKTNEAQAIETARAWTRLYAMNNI
UCH37 inh – inhibitors of human deubiquitinating enzyme UCH37. Q9Y5K5. purified proteasome/UCH37, Ub-AMC cleavage fluorescence. inhibition, % (no concentration beside the values). 330,000 tested, 0.33% active. AID 588478;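 active means mean inhibition over replicate wells above about 20%, limit read from the data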
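Signal – fluorescence, ex 355 nm, em 460 nm · System – Proteasome-bound UCH37 · Input – 0.15 nM proteasome as dispensed · Timing – 30 min preincubation with enzyme, 25 min cleavage at room temperature · Read-out basis – percent inhibition of cleavage signal versus uninhibited and no-proteasome wells · Medium – Tris-HCl pH 7.4 with ATP-MgCl2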
PREPL inh – inhibits the human prolyl oligopeptidase-like enzyme. 320,000 tested, 0.68% active. recombinant PREPL, fluorescence polarization activity-based probe. inhibition, % at 5.96 µM
PP1 inh – PP1-alpha (human) inhibition in PP5 counter-screen | P62136 | purified PP1alpha, OMFP fluorescence | inhibition, % at 6.7 µM | 320,000 tested, 0.9% active;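 active means inhibition above the mean inhibition of all tested compounds plus 3 SD, computed separately for each screening campaign, cut at about 15% in these data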
PREPL inh cf – confirmation of human PREPL enzyme inhibitors. shares compounds with PREPL inh. recombinant PREPL, fluorescence polarization activity probe. inhibition, % at 5.96 µM. 2,000 tested, 67% active. AID 2803
A number is an active result; - = inactive; . = no result shown. In the library only some 2.3% were active in any assay of this set; here they are far more common. Unless noted, no stated cut-off is given here; in the data, active means inhibition above about 43%; inactive means the rest.

SMILES	PP5 primary	CTSL1 counter	UBC13 inh	UCH37 inh	PREPL inh	PP1 inh	PREPL inh cf
COc1ccc2sc(-c3ccc(N(C)C)cc3)c(C#Cc3cncn3C)c2c1	.	.	-	-	46.5	.	-
CC(=O)NC(c1ccccc1)c1cc([N+](=O)[O-])c2cccnc2c1O (stereo not drawn)	-	-	-	-	-	-	.
Nc1[nH]n2c(=O)c3c(nc2c1N=Nc1ccc(Cl)cc1)CCCC3	-	-	-	-	50.7	-	67.9
CN1Cc2c(N3CCOCC3)nc3sc(C(=O)c4ccccc4)c(N)c3c2CC1(C)C	-	-	-	-	60.7	-	63.9
CC(C)(C)[C@@H]1COC(=O)[C@@H](Cc2ccc(F)cc2)CC/C=C\C[C@@H](CC(=O)N(CCO)Cc2ccccc2)C(=O)N1	.	.	-	-	54.7	.	49.8
COc1ccc2cc(C(=O)C3CCCN(C(=O)c4cccnc4)C3)ccc2c1 (stereo not drawn)	-	-	-	-	45.4	-	-
CN(C)c1ccc(C=NNc2nc(-c3ccccc3)cc(=O)[nH]2)cc1	.	.	.	-	.	.	.
Cc1c(O)ccc(/C=N/Nc2nc(-c3cccnc3)nc3ccccc23)c1O	-	-	-	.	72.3	-	72.3
O=[N+]([O-])c1ccc2c(c1)C(N1CCOCC1)/C(=C/COc1ccc(F)cc1)O2 (stereo not drawn)	-	-	-	-	47.6	-	-
O=C(CCN1CCCCCC1)Nc1ccc2c(c1)OCCO2	-	-	-	-	44.9	-	-
CC(C)(NS(=O)(=O)OCC(Cl)(Cl)Cl)c1ccccc1	-	-	-	-	-	-	.
O=C(NN=Cc1ccc2c(c1)OCO2)c1ccc(Cl)cc1Cl	.	.	.	-	.	.	.
CC(C)CNC(=O)c1cc([N+](=O)[O-])ccc1N1CCOCC1	-	-	-	-	-	-	.
Cc1cc(C(=O)NP(=O)(N2CCOCC2)N2CCOCC2)c(C)n1-c1ccc(Br)cc1	-	-	-	-	-	-	.
O=C(NN=Cc1ccc(Br)o1)c1cc([N+](=O)[O-])cc([N+](=O)[O-])c1	.	.	.	-	.	.	.
CCCCN1C(=N)N([C@@H](C)CN2CCC[C@H]2CN2C(N)=NC[C@H]2CC(C)C)C[C@H]1[C@H](C)CC	.	.	-	-	47.0	.	-
CC(=NNC(=O)c1ccc(Br)o1)c1ccc(C)o1	.	.	.	-	.	.	.
CC#CCN(Cc1ccco1)C(=O)c1ccc(OC2CCN(Cc3ccccn3)CC2)cc1	-	-	-	-	48.8	-	-
CN1CCN(c2ccccc2NC(=O)c2ccc(-c3cccc([N+](=O)[O-])c3)o2)CC1	-	-	.	-	-	-	.
CCOc1cc(/C=N/N=C2/NC(=O)C(CC(=O)O)S2)ccc1OCc1ccc(Cl)cc1Cl (stereo not drawn)	-	-	-	.	48.5	-	64.0
C/C(=N\Nc1ccc([N+](=O)[O-])cc1)c1cccc(N)c1	-	-	-	.	54.5	-	45.8
Cc1ccc(NS(=O)(=O)c2ccc(C(=O)Nc3nncs3)cc2)cc1	.	.	-	-	45.2	.	-
Nc1c(C(=O)NN=Cc2cccnc2)oc2nc(-c3ccccc3)cc(-c3ccco3)c12	.	.	.	-	.	.	.
CC(CC(=O)Nc1cccc(C(F)(F)F)c1)=NNC(=O)C(=O)NCCO	.	.	.	-	.	.	.
N#Cc1c(Nc2ccccc2)sc(C(=O)c2ccccc2)c1N	-	-	-	-	46.0	-	-
SMILES	PP5 primary	CTSL1 counter	UBC13 inh	UCH37 inh	PREPL inh	PP1 inh	PREPL inh cf
COc1cc(OC)cc(C(=O)N[C@H](C(=O)OCC(=O)Nc2cccc(F)c2)C(C)C)c1	-	-	-	-	-	-	.
CC(C)(CNC(=O)c1cc([N+](=O)[O-])ccc1N1CCC(Cc2ccccc2)CC1)N1CCOCC1	-	.	-	-	45.0	-	-
COc1ccc2cc(C(=O)C3CCCN(C(=O)C4=NN(C)C(=O)CC4)C3)ccc2c1 (stereo not drawn)	-	-	-	-	43.5	-	-
Cc1cccc(C)c1-n1c(C)cc(/C=N/NC(N)=S)c1C	-	-	-	.	-	-	.
C=C1c2cccc(O)c2C(O)=C2C(=O)[C@]3(O)C(O)=C(C(N)=O)C(=O)[C@@H](N(C)C)[C@@H]3[C@@H](O)[C@H]12	-	-	-	-	79.6	50.2	-
CN(CC1CCCO1)S(=O)(=O)c1ccc(C(=O)Nc2ccccc2F)cc1 (stereo not drawn)	-	-	-	-	-	-	.
NCCCn1c(C(=O)c2cc(Cl)c(N)c(Cl)c2)c2ccc([N+](=O)[O-])cc2[n+]1[O-]	-	-	-	-	61.2	-	69.5
O=C1N[C@@H](c2ccccc2)COC(=O)[C@H](Cc2ccc(F)cc2)CC/C=C/C[C@@H]1CC(=O)N(CCO)Cc1ccccc1	.	.	-	-	57.3	.	45.5
Cc1ccc(C=c2sc3n(c2=O)CCCN=3)o1	.	.	.	-	.	.	.
COc1cccc(OCc2cc(C=NNC(=O)c3nc(Cl)c(Cl)c(N)c3Cl)ccc2OC)c1	.	.	.	-	.	.	.
CCCCC1=NN(C(=O)c2ccncc2)C(O)(C(F)(F)F)C1 (stereo not drawn)	-	-	-	-	-	-	.
Cn1c(=O)n(CCc2ccccc2)c(=O)c2c1ncn2Cc1ccccc1	-	-	-	-	-	-	.
Oc1ccc(/C=N/Nc2nc(-c3cccnc3)nc3ccccc23)c(O)c1	-	-	-	.	57.7	-	-
CN(C)c1ccc(C=NOC(=O)Nc2ccccc2Cl)cc1	.	.	.	-	.	.	.
O=C(c1ccccc1)c1ccc2nc(-c3ccco3)c(-c3ccco3)nc2c1	-	-	-	-	61.8	-	51.1
NC(=O)Cn1c(=O)n(CCCC(=O)NC2CCN(Cc3ccccc3)CC2)c(=O)c2ccccc21	-	-	-	-	-	-	.
Cc1ccc(NC(=O)Cn2c(-c3ccc(F)cc3)cnc2SCC(=O)Nc2c(C)cccc2C)cc1	-	-	-	-	47.3	-	-
Cc1ccccc1-c1ccc(Nc2ccc(N3CCOCC3)cc2)nn1	-	-	-	-	58.9	-	52.7
N#CC(=NNc1ccc([N+](=O)[O-])cc1)C(=N)N1CCOCC1	.	.	.	-	.	.	.
C/C(N)=C(/C#N)C(=O)CSc1nnc(Nc2cccc(C)c2C)s1	-	-	-	-	-	-	.
CC1CCC(C(C)C)C(OC(=O)Cn2c(-c3ccc(Cl)cc3)[n+](C)c3ccccc32)C1 (stereo not drawn)	-	-	-	-	43.3	-	47.5
CCc1ccc(N=C2NC(=O)/C(=C/c3ccc(OCC(=O)O)c(OC)c3)S2)cc1	.	.	-	-	.	.	.
CN(CC(O)COCc1ccccc1F)C1CCCCC1 (stereo not drawn)	-	-	-	-	43.7	-	-
CCOC(=O)C(CC)(CC)C(C)=NNC(=O)CC#N	.	.	.	-	.	.	.
O=C(NCCc1ccccc1)c1ccc2nc(-c3ccco3)c(-c3ccco3)nc2c1	-	-	-	-	74.3	-	74.0
O=c1[nH]c(CN2CCN(c3ccc([N+](=O)[O-])cc3)CC2)nc2ccsc12	-	-	-	-	46.1	-	-
Cc1ccc(-c2nnc(SCC(=O)NN=Cc3ccccc3C(=O)O)n2-c2ccccc2)cc1	.	.	.	-	.	.	.
